# From PubChem BioAssay
# STAT1 act: increases IFN-gamma driven STAT1 reporter signal; activation (% of control), % at 5.5 µM; NIH 3T3 STAT1-luciferase reporter, luminescence; 100% = IFN-gamma alone, no compound; 200,000 tested, 2.6% active; AID 932;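 active means activation above the screen-wide mean activation plus 3 SD, cut at about 130% in these data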;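 further: raw ratio to IFN-gamma control signal so 100% means no change and 0% no light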
# NF-kB neuron act: NF-kB expression increase, human neuronal cells. fold change at 12.5 µM. AID 1239. 190,000 tested, 1.6% active. NF-kB reporter expression; active compounds read high; in the data active means fold change above about 3.3
# FLuc stim CS: firefly luciferase counter-screen for stimulation assays | activation factor at 10 µM | 200,000 tested, under 10 active | P08659 | ATPlite luciferase biochemical, luminescence, 10 min; 0 = ATP-free wells, 1 = DMSO control;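 active means luciferase activation factor, scaled between plate controls, of at least 2 with compound at 10 µM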
# Target sequence (P08659 whole entry, looked up): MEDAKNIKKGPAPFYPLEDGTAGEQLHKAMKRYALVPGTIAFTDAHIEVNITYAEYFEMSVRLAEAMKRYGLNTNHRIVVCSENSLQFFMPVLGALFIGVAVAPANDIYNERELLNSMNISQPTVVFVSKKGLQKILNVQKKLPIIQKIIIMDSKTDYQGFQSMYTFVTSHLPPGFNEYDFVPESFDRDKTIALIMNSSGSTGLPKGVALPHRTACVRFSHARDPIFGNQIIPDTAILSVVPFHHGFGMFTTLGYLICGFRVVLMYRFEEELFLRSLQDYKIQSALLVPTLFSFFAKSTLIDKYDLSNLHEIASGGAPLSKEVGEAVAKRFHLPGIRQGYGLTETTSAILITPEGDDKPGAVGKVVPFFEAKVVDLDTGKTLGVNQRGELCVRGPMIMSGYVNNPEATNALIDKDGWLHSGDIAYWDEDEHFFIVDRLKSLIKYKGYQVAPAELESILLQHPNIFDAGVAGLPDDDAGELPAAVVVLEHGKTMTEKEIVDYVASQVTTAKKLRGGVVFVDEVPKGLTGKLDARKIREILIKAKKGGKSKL
#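 Assay system: Luciferase/luciferin detection reagent, cell-free biochemical luciferase assay / Read-out: luciferase activation / Benchmarks: No-ATP low control, compound-free enzyme-plus-ATP high control / Medium: PBS buffer for ATP / Detection: luminescence measurement of luciferase light output / Schedule: 10 min at ambient temperature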
# FLuc inh counter: Photinus pyralis luciferase inhibition counter-screen; inhibition, % at 10 µM; ATPLite firefly luciferase biochemical luminescence, 10 min; P08659; 200,000 tested, 1.5% active;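 active means inhibition above about 50% when tested at 10 µM, limit read from the data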
# APP 5'UTR act: activates APP 5'UTR luciferase reporter; SH-SY5Y APP 5'UTR luciferase reporter, luminescence; zero percent = DMSO vehicle wells; activation, % at 2 µM; 190,000 tested, 1% active;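 active means activation above a set limit, based on mean plus 3 SD of controls, cut at about 140% in these data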
# Pf gametocyte: inhibitors of late stage P. falciparum gametocyte viability. P. falciparum stage V gametocytes, ATP luminescence, 24 h. inhibition, % at 10.9 µM. 150,000 tested, 0.065% active;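 active means inhibition above the mean plus 3 SD of compounds within the control limits, set per campaign, cut at about 38% in these data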;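 further: 0% = DMSO wells and 100% = medium only without gametocytes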
# Active calls of the source: *; nt = not tested or not shown. Most compounds without a hit are left out; they make up all but 3.5% or so of the library.
SMILES,STAT1 act,NF-kB neuron act,FLuc stim CS,FLuc inh counter,APP 5'UTR act,Pf gametocyte
CN(C)/C=C(\C(=O)c1ccccc1)c1nnnn1-c1ccc(F)cc1,nt,nt,nt,nt,nt,10
FC(F)(F)Oc1ccc(Nc2nc3ccccc3o2)cc1,134*,1.9,1,5,77,12
NC(N)=N/N=C/c1ccc(OCc2ccc(Cl)cc2)cc1,112,6*,0.9,7,111,nt
O=C(Cn1ccc2ccccc2c1=O)NCCC(=O)N1CCN(c2cccc(C(F)(F)F)c2)CC1,103,0.69,1,-4,-3,nt
Cc1ccc2oc(-c3ccco3)cc(=O)c2c1,138*,2.5,0.7,34,61,2
CCOC(=O)C1CCCN(/C=C2\SC(=S)N(CC)C2=O)C1 (centres undefined),nt,nt,nt,nt,nt,17
Cc1ccc(C(=O)Nc2ccncc2)c(C)c1,nt,nt,nt,nt,nt,-9
COc1ccc(-c2cc(-c3cc(OC)ccc3O)[nH]n2)cc1,114,2.8,0.8,17,98,-10
Cc1cc(C)nc(Nc2ccc(Cl)cc2C)n1,nt,nt,nt,nt,nt,-3
S=C(c1ccc(-c2ccc(Cl)cc2Cl)o1)N1CCCCC1,144*,3.9*,0.7,33,46,nt
CCCn1c(-c2ccc(OC)cc2)nc2ccccc21,92,0.77,0.9,5,16,nt
Cc1ccc(N=C/C(C(=O)C(F)(F)F)=C(\O)c2cccs2)cc1,51,2.7,0.6,43,190*,11
CC(=O)Nc1ccc2c(c1)OCCO2,102,1.1,1.1,-6,2,-2
COc1ccc(-n2nc3cc(C)c(NC(C)=O)cc3n2)cc1,63,2.3,0.2,81*,123,-9
O=C(/C=C/Nc1ccc(F)c(Cl)c1)c1ccco1,150*,2.9,0.6,41,96,nt
O=C(NCCc1ccccc1)C1(c2ccccc2)CC1(Cl)Cl (centres undefined),95,3.4*,1,-2,2,nt
CC(C)(C)N=C1NN=C(c2ccc(Cl)cc2)CS1,nt,nt,nt,nt,nt,16
COc1ccc(OC)c(/C=N/N(C)c2ccccc2)c1,137*,2.4,0.9,12,25,nt
CCCN1C2CCCC1CC(NC(=S)Nc1cc(C)ccc1C)C2 (centres undefined),99,0.97,1,-5,5,nt
O=C(c1cccc(S(=O)(=O)N2CCc3ccccc32)c1)N1CCN(c2ccccn2)CC1,93,0.99,1.1,-6,-6,nt
Cc1cc(NC(=O)/C=C/c2ccccc2Cl)no1,135*,2,1,-2,83,11
Cc1nn(-c2ccccn2)c2c1-c1nc(N)ncc1CC2,134*,1.7,0.4,61*,45,nt
CCC(C)C(=O)Nc1nc2ccc(OC)cc2s1 (centres undefined),nt,nt,nt,nt,nt,14
CCc1nn2cc(-c3ccccc3)nc2s1,70,5*,0.1,89*,153*,nt
Cc1ccccc1Nc1nc(N)nc(COC(=O)c2cccn2C)n1,141*,2.9,1,2,77,25
SMILES,STAT1 act,NF-kB neuron act,FLuc stim CS,FLuc inh counter,APP 5'UTR act,Pf gametocyte
COc1ccc(NC(=O)Nc2ccc3nccnc3c2)cc1,130*,1.7,0.4,57*,97,-46
CC(=O)Nc1ccc(-c2cn3cc(C)ccc3n2)cc1,130*,5.9*,0.2,84*,149*,-10
O=C(Nc1ccc2c(c1)OCCO2)Nc1ccc2c(c1)OCO2,72,6.6*,0.1,93*,174*,nt
COc1ccc(OCC(=O)Nc2cccc(-c3nc4ccccc4o3)c2)cc1,148*,1.8,0.9,15,113,-8
CCOC(=O)C1C(=O)CC(C)(O)C(C(=O)OCC)C1c1ccc([N+](=O)[O-])cc1 (centres undefined),nt,nt,nt,nt,nt,-30
CC1=NN(C(=O)CCc2ccc3c(c2)OCO3)C(O)(C(F)(F)F)C1 (centres undefined),104,1.7,1,-2,38,16
Cc1ccccc1-c1cc2nc(C)c(Cl)c(=O)n2[nH]1,nt,nt,nt,nt,nt,9
COc1cccc(-c2cn3nc(C)c(C)nc3n2)c1,127,2.7,0.8,22,141*,nt
O=C(CCSc1ccc(Cl)cc1)Nc1cccnc1,100,7.7*,1,1,2,12
CC(=O)c1ccc(NC(=O)c2cccs2)cc1,127,2.5,0.7,30,74,-42
Cc1cc(C)c(C2=CC(=O)C[C@H](c3ccc4c(c3)OCO4)C2)c(C)c1,nt,nt,nt,nt,nt,-34
O=C1/C(=C\c2cccs2)Sc2ccc3ccccc3c21,105,1.1,0.5,54*,178*,-11
COc1cccc2cc(-c3nc4ccccc4o3)c(=O)oc12,119,3,0.4,60*,122,-8
COC(=O)COc1ccc(/C=C2\SC(=O)N(CC(=O)Nc3ccccc3F)C2=O)cc1,nt,nt,nt,nt,nt,4
CN(C)C(=O)CSc1cccc2cccnc12,105,5.1*,1.1,-6,-11,-7
COc1ccc2nc(NC(=O)C3CCCO3)sc2c1 (centres undefined),150*,3.5*,0.7,33,138*,22
Cc1ccc(Cn2cc(C(=O)c3ccc(F)cc3)c(=O)c3cc4c(cc32)OCCO4)cc1,105,0.38,1.1,-12,11,nt
CCCCN(C)C(=O)c1cc2cc3ccc(OC)cc3nc2s1,113,3.1,0.2,85*,188*,2
Cc1ccc(NC(=O)c2ccc(OCC3CCCO3)cc2)cc1 (centres undefined),136*,3.4*,0.5,53*,108,-6
O=C(O)c1cc(-c2c[nH]c3ccccc23)nc2ccc3ccccc3c12,89,1.2,0.2,80*,11,-5
O=C(Nc1ccccc1OC(=O)c1ccc(Cl)cc1)c1ccc(Cl)cc1,97,1.3,1,0,30,12
Cn1ncc([N+](=O)[O-])c1C(=O)Nc1ccc(C2CCCCC2)cc1,120,1.1,1,-1,11,nt
CC1CCCCC12NC(=O)N(CC(=O)NC(=O)Nc1ccc3c(c1)OCCO3)C2=O (centres undefined),132*,1.1,0.7,33,78,-18
CC(/C=N/NC(=O)c1cnccn1)=C\c1ccco1,nt,nt,nt,nt,nt,13
NC(=O)CSc1ccc(-c2ccc(F)cc2)nn1,102,1.2,1,1,29,-15
CCOC(=O)c1cnc(SCC(=O)c2ccc(Cl)cc2)nc1N,98,1.2,1.1,-8,11,25
O=C(c1cccs1)N1CCc2ccccc21,139*,1.8,0.8,24,52,5
S=C(Nc1ccc2c(c1)OCO2)Nc1ccc2c(c1)OCO2,114,1.5,1,3,51,11
COc1cccc(/C=N/n2c(N)nc3ccccc32)c1OC,104,0.95,0.9,9,42,nt
O=C(C=C1NCCN1)c1ccccc1,nt,nt,nt,nt,nt,6
